Published values collected from several papers.
Read-out: metabolic stability
Host: human

| Structure (SMILES) | sample | tested at | pH | notes | half-life [min] |
| --- | --- | --- | --- | --- | --- |
| O=c1c2cc(Cl)ncc2[nH]c(=S)n1Cc1cccnc1 | liver microsomes | 1 µM | pH 7.4 |  | > 186 |
| CONC(=O)c1cccc2c1cc(C)n2-c1nc2c(c(NCc3ccccc3)n1)CCCN2 | liver microsomes | 1 µM | pH 7.4 |  | 13.3 |
| NC(=NCCC[C@@H](C(=O)NCc1ccccc1)n1cc(-c2ccc(-c3ccccc3)cc2)nn1)c1ccc([N+](=O)[O-])o1 | liver microsomes |  |  |  | 29 |
| Cc1ncsc1-c1ccc([C@H](CC(=O)N2CCN(c3ccc(C#Cc4ccc(C(=O)N5CCC(n6cc(-c7ccc8c(c7)CCN8C(=O)Cc7cccc(OC(F)(F)F)c7)c7c(N)ncnc76)CC5)cc4)cn3)CC2)NC(=O)[C@@H]2C[C@@H](O)CN2C(=O)[C@@H](NC(=O)C2(F)CC2)C(C)(C)C)cc1 | hepatocytes | 1 µM |  |  | > 120 |
| COc1ccc(Cn2cc(CO[C@@H]3O[C@H]4[C@H](OC[C@H]4O)[C@H]3O)nn2)cc1 | liver microsomes |  |  |  | 120 |
| O=c1c2ccc(Oc3ccccc3OC(F)(F)F)cc2[nH]c2cc(Cl)cc(F)c12 | liver microsomes | 1 µM | pH 7.4 |  | > 60 |
| Cc1[nH]c(C)c(S(=O)(=O)Nc2ccc(C(F)(F)F)c(Cl)c2)c1C(=O)N(C)C | liver microsomes |  |  |  | 8.7 |
| O=c1c2c([nH]c3cccc(Oc4ccc(OC(F)(F)F)cc4)c13)CCCC2 | liver microsomes | 1 µM | pH 7.4 |  | 12.7 |
| CCN(CC)CCNC(=O)c1c(C)[nH]c(/C=C2\C(=O)Nc3ccc(F)cc32)c1C | liver microsomes | 1 µM | pH 7.4 |  | 1630 |
| C=CCn1c(=O)c2cnc(Nc3ccc(N4CCN(C)CC4)cc3)nc2n1-c1ccc2c(n1)[C@@](O)(CC)CC2 | liver microsomes |  |  |  | 23 |
| O=c1c2ccccc2[nH]c2cc(Oc3ccc(OC(F)(F)F)cc3)ccc12 | liver microsomes | 1 µM | pH 7.4 |  | > 60 |
| O=C1CCC(N2Cc3cc(C4CCN(Cc5ccccc5)CC4)ccc3C2=O)C(=O)N1 (centres unmarked) | liver microsomes | 1 µM |  |  | > 60 |
| CCOc1ccc(Nc2c3c(nc4ccccc24)CCC3)cc1 | liver microsomes | 0.5 µM |  |  | 47 |
| Cc1[nH]c(C)c(S(=O)(=O)Nc2ccc(C(F)(F)F)c(Cl)c2Cl)c1C(=O)N1CCC(F)(F)C1 | liver microsomes |  |  |  | 94 |
| CCCCN(CCCC)CCCOc1ccc2c(=O)c3c([nH]c2c1)CCCC3 | liver microsomes | 1 µM | pH 7.4 |  | 15.1 |
| Cc1cccc(CNC(=O)c2cn(CCNC(=O)c3ccccc3Sc3c([N+](=O)[O-])ncn3C)c3cc4c(cc3c2=O)OCO4)n1 | blood | 1 µM |  | whole blood | 509 |
| O=C(O)Cc1ccccc1Nc1c(Cl)cccc1Cl | liver microsomes | 2 µM | pH 7.4 |  | 8.3 |
| O=c1c2cc(Cl)c(CO)cc2[nH]c(=S)n1Cc1cccnc1 | liver microsomes | 1 µM | pH 7.4 |  | 57.1 |
| CCCN(CCC)CCOc1ccc2c(=O)c3c([nH]c2c1)CCCC3 | liver microsomes | 1 µM | pH 7.4 |  | > 60 |
| O=C(O)Cc1ccccc1Nc1c(Cl)cccc1Cl | liver microsomes | 1 µM |  |  | 12 |
| O=c1c2c([nH]c3cc(OC(F)(F)F)ccc13)CCCC2 | liver microsomes | 1 µM | pH 7.4 |  | 8.01 |
| Cc1ccc2[nH]c(=S)n(Cc3cccnc3)c(=O)c2c1 | liver microsomes | 1 µM | pH 7.4 |  | 10.6 |
| O=c1c2c([nH]c3cc(Nc4ccc(OC(F)(F)F)cc4)ccc13)CCCC2 | liver microsomes | 1 µM | pH 7.4 |  | 20.7 |
| O=c1c2cc(Cl)ccc2[nH]c(=S)n1Cc1cccnc1 | liver microsomes | 1 µM | pH 7.4 |  | > 186 |
| OCc1ccc(-c2nn(Cc3ccccc3)c3ccccc23)o1 | hepatocytes |  |  |  | 6.6 |
| O=c1c2c([nH]c3cc(Oc4ccc(OC(F)(F)F)cc4)c(F)cc13)CCCC2 | liver microsomes | 1 µM | pH 7.4 |  | 19.1 |
